Results as given in the RNAGym collection of RNA variant scans (doi:10.1126/science.aae0568).
Variants at the floor of the assay were thinned out.

B1: tRNA (parent)
chain: GUUCCGUUGGCGUAAUGGUAACGCGUCUCCCUCCUAAGGAGAAGACUGCGGGUUCGAGUCCCGUACGGAACG

Variants of: B1
Experiment: yeast fitness relative to wild type (ratio to wild type); higher = fitter; tRNA-Arg(CCU), competitive growth, 37 C, YPD
Procedure, shortened: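 Amplicons of the tRNA-Arg(CCU) gene were sequenced, 100-nucleotide paired-end, from the start population and from each end population of a pooled yeast competition. The competition, in six parallel replicates, lasted 24 hours in YPD at 37°C. Fitness relative to wild type was calculated from changes in genotype frequencies. Genotypes had to have ≥ 100 starting reads, and estimates < 0.5 were set to 0.5.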

Variant | yeast fitness
U8G U35G C55G | ≤ 0.5
U8G G38A G67A A69U | ≤ 0.5
G9A A37C | 0.918
G9A A70U | 0.875
G9A A70C | 1.06
G9A A20G A42C G52C U54A | ≤ 0.5
G9A C24G C30U A57G | ≤ 0.5
G9A A14C C27U C46U G52C | 0.53
G9A A42G C61A | 0.611
G9A C22G U35C C49G G68C | ≤ 0.5
G9A C11G C24G U32G G52C | ≤ 0.5
U8G U32C C33G C61A C66U | ≤ 0.5
G9A A40C U54C | 0.753
G9A A15C A43U | ≤ 0.5
G9A C31A C33A | ≤ 0.5
G9A A36U G39A U54A | ≤ 0.5
G9A A14G G56A G67A | ≤ 0.5
G9A C11G U54C C55G G63C G67C | ≤ 0.5
U8G U19A U54A A57U G68C | ≤ 0.5
G9A C31U C60U C62U | ≤ 0.5
G9A C27U G56A G67A | ≤ 0.5
G9A C11A G38C G58A C60G | ≤ 0.5
U8G G50C U64G | 0.56
G9A A15G A20U U28C A69U | 0.542

Variant | yeast fitness
G9A C11G U13G G23C C34U U59C C66U | 0.574
U8G U16A C34A A36C U64C C66A | ≤ 0.5
G9A C46U G67C | 0.633
G9A C24U G58C G67C | ≤ 0.5
G9A C22G C31U C61A A65C C66A | ≤ 0.5
G9A C29G C30G C46G | ≤ 0.5
G9A A15C | 0.788
G9A C31U C60G C61U G63A | ≤ 0.5
G9A C11A A20G A42U G68C A70C | 0.554
G9A C11A C30A A42C | 0.531
G9A C24U G25C C30G G50C G56A C66U | ≤ 0.5
G9A A21C G52A G56C C62G C66U | ≤ 0.5
G9A C22A U26A G52C G67A | ≤ 0.5
G9A A43C A57C | 0.569
G9A A43C A57U | ≤ 0.5
G9A C27U A43G | 0.588
G9A A15U C29G C33U A36C G67A | ≤ 0.5
G9A C11A C34G A36G A65C | ≤ 0.5
G9A C49U A69C | 0.85
U8G G18C A37G A40G C55G C66A | ≤ 0.5
G9A C11U A69C | 0.787
G9A C33G C49A A69U | ≤ 0.5
G9A A20G U64C | 0.674
G9A C33U A36U | 0.536

Variant | yeast fitness
G9A A36G A43G | 0.748
G9A C33G A42C C49U C55G | 0.729
U8G U32G G38A G56C | ≤ 0.5
G9A A14G A37G | 0.624
U8G U13A C34G | ≤ 0.5
G9A C31U A70C | 0.766
G9A C34G C61U C66U | ≤ 0.5
G9A C11G C33U A36G C55G | ≤ 0.5
G9A A40C A45G A57G | ≤ 0.5
G9A C34G | 0.588
G9A C24G C34G C61U | ≤ 0.5
G9A A15G U16A G23C A69C | ≤ 0.5
G9A A14U C34G A37C | ≤ 0.5
G9A C30G A43C | ≤ 0.5
G9A C27G A40G | 0.53
G9A A36U G39A A57G A69C | ≤ 0.5
G9A C24G A40C G68A | ≤ 0.5
G9A C29G A45U C46G G48A G56C | ≤ 0.5
G9A C49U | 0.845
G9A A43G U59A | 0.535
G9A A15U A20G A65U | ≤ 0.5
G9A C33U C49G | ≤ 0.5
G9A C11A A57G | ≤ 0.5
U8G U19C C46A | 0.853

Variant | yeast fitness
U8G U13A A43G U53A | 0.58
G9A C11U A36C | ≤ 0.5
G9A A69C | 1.05
G9A C31U A43U | 0.697
G9A C11A C30A A42C G67C | ≤ 0.5
U8G G52C G67A | ≤ 0.5
G9A C11G A57U | ≤ 0.5
G9A A69C A70C | 1.04
G9A A15C A69U | 0.86
G9A A57G G67A | 0.558
G9A C29U C46U | 0.626
G9A C22U U28C G44A G51C G58C | ≤ 0.5
G9A C24U U32A | 0.564
G9A C11G U19C G56A C60G | 0.566
G9A C31G G56C | 0.753
G9A C31U A57C U64A G68A | ≤ 0.5
G9A A65G A70G | 0.595
G9A A20G G38A C62U | 0.676
U8G G38C G67U | 0.529
G9A A20G C49U | 0.847
G9A A14U C29G C34A G56A | ≤ 0.5
G9A C11G U32C A69C | ≤ 0.5
G9A A20G C30U G52A G68A | ≤ 0.5
G9A A21C C46G C49G | ≤ 0.5

Variant | yeast fitness
G9A A14C G25C G56A | 0.579
G9A C55G A65C | ≤ 0.5
G9A A45G G68C | 0.543
U8G G39C U59G C66U | ≤ 0.5
G9A C22A A65G | 0.617
G9A C22A U47G C55A | ≤ 0.5
G9A C22U U53G | 0.555
G9A C11U A42U U47C G51A A70C | ≤ 0.5
U8G G25C A36G G48A C60A | ≤ 0.5
G9A C11G U13G G23C G25A C34U U59C C66U | ≤ 0.5
G9A C11G C22U A40G | ≤ 0.5
U8G U13G A37U G63C | ≤ 0.5
G9A A37C A43C | 0.524
G9A C29A G50A | 0.62
G9A C22G U54C | 0.589
G9A C11G C22U A40G A70G | ≤ 0.5
G9A A36C G38A | ≤ 0.5
U8G G25C A36G G48A | ≤ 0.5
G9A C46U | 0.943
G9A A40C C66U | 0.719
U8G G52A | 0.512
U8G U28G C34A | ≤ 0.5
G9A A45C U53A G63C | ≤ 0.5
G9A C29A | 0.735

Variant | yeast fitness
G9A C29G | 0.555
G9A C34U C49A G52A | ≤ 0.5
G9A A15G A20U U28C A45U | ≤ 0.5
G9A A21U C31G | 0.573
G9A A43C C62G | ≤ 0.5
G9A A15G A20U U28C | 0.551
G9A C46A C61A | 0.53
G9A A43C A69U A70C | 0.782
G9A C24G U28C A57C | ≤ 0.5
G9A C31A G41C A69C | ≤ 0.5
G9A A36G G68U | 0.743
G9A A57U A65U | 0.532
G9A A15U C22A G25A G48A | ≤ 0.5
U8G U26C | 0.592
U8G U26A | 0.605
G9A A21G G58C A70C | ≤ 0.5
G9A C24U U32G A65C C66G | ≤ 0.5
G9A A21U U28C G44A C55G | ≤ 0.5
G9A A21G C29G C34G | ≤ 0.5
G9A C11G U13G G23C C34U C49U U59C C66U | ≤ 0.5
G9A C11U C46G C62U C66U | ≤ 0.5
G9A C22G C31U | 0.683
U8G U54C | 0.565
G9A C55A | 0.707

Variant | yeast fitness
G9A C55G | 0.549
G9A C55U | 0.65
G9A C31A A65U | ≤ 0.5
G9A C31A A65C | 0.871
G9A A21C C34A A43G | ≤ 0.5
G9A C11G A40U G56A | ≤ 0.5
G9A C27G C34A C46G | ≤ 0.5
G9A A15G A42C C62U | ≤ 0.5
G9A A36G C46U | 0.683
G9A A21G C29G C34G A57U C62G | ≤ 0.5
G9A C46G C49U A69C | 0.709
G9A A40C G48C A57G | ≤ 0.5
G9A A42C C55G | ≤ 0.5
U8G G17A C31A | ≤ 0.5
G9A A14U C29G C34A C62U | ≤ 0.5
U8G U26A G52A U54A C60A | ≤ 0.5
G9A C11G G68A | ≤ 0.5
G9A A40G C66U | ≤ 0.5
G9A C31U A40C | 1.04
G9A A57U A65C A69C | ≤ 0.5
U8G U13A C30U G39C C55G | 0.526
G9A C24U G38A G48C | ≤ 0.5
G9A A21U G39C | ≤ 0.5
